This is a sample that favours compounds with a hit; in the whole collection about 1.7% have one here.
TPT1 inh – C. albicans TPT1 enzyme inhibition; recombinant caTPT1, FP RNA substrate dephosphorylation; inhibition, % at 5 µM; AID 1962; 300,000 compounds, 0.81% hits;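 active = inhibition above the mean of all tested compounds plus 3 SD, set per screening campaign, cut at about 24% in these data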;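 note: plate controls were DMSO alone for no effect and ferristatin control at 100 nM for full effect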
CSN inh – CSN deneddylation inhibition; Q92905; Purified CSN, SCF-Nedd8-OG deneddylation, fluorescence polarization; inhibition, % at 12.5 µM; 360,000 compounds, 0.38% hits; AID 651999;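 active = pattern-corrected inhibition above about 35%, with an unprinted fluorescence ratio check between 0.5 and 1.5, limit read from the data, passing the limit was not always enough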;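 note: 0% = enzyme with substrate and 100% = substrate without enzyme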
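Material: purified human Csn5 enzyme expressed in HEK293T cells / Medium: Tris buffer pH 7.5, NaCl, DTT, Tween-20, trehalose, ovalbumin / Compound dosing: 12.5 µM single point / Schedule: 90 min incubation of compound, enzyme and substrate at room temperature / Signal: fluorescence polarization of the substrate / Control set: no-enzyme wells high, enzyme-with-substrate wells low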
HNF4A DNA FP – change in binding of human HNF4 alpha to DNA | AID 1224865 | 360,000 compounds, 0.3% hits | P41235 | activity change, % at 10 µM | HNF4a-FITC DNA binding, fluorescence polarization, 1 h; in the data active = activity change above about 30%, passing the limit was not always enough
Rev-erbA mod – modulators of human Rev-erb alpha DNA binding; P20393; AID 1259318; Rev-erbα–FITC-DNA binding, fluorescence polarization, 90 min; 370,000 compounds, 0.79% hits; activity, % at 10 µM;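 active = activity above about 14%, limit read from the data; passing the limit was not always enough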;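 note: 0% = DMSO wells with 35 nM protein and 100% = DMSO wells with 750 nM protein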
Target sequence (P20393 whole entry, looked up): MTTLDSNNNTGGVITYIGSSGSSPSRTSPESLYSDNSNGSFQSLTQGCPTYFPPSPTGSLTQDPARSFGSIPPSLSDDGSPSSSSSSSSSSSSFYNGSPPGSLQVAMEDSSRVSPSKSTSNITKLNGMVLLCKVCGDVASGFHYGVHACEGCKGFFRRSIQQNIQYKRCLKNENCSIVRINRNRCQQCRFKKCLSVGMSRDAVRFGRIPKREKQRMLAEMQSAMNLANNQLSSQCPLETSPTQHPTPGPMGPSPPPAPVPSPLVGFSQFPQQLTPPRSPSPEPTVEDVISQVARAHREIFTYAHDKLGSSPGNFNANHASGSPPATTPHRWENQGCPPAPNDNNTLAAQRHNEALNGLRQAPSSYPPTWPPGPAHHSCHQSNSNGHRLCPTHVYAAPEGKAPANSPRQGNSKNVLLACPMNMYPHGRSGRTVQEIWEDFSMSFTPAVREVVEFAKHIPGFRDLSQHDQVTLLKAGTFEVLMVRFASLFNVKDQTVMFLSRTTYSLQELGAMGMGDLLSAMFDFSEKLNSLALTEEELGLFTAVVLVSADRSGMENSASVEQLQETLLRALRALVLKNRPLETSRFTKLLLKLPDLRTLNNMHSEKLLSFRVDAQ
Rev-erbA confirm – Rev-erb alpha (human) modulation, hit confirmation; shares compounds with Rev-erbA mod; Rev-erb alpha FITC-DNA binding, fluorescence polarization, 90 min; activation, % at 25 µM; 3,000 compounds, 61% hits; AID 1259319;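 active = activation at or above a set limit, or at least 3 SD above the negative control mean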;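 note: 0% = 35 nM protein with DMSO and 100% = 750 nM protein high control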
RORg DNA counter – counter-screen for Rev-erb alpha modulators: RORgamma DNA binding. IC50, µM. 910 compounds, 8% hits. purified RORgamma protein-FITC-DNA binding, fluorescence polarization. shares compounds with Rev-erbA mod;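 active = Compounds whose fitted half-maximal concentration for disrupting protein-DNA binding is below 10 micromolar; the record names Rev-erb in its text, so the target is in doubt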
An asterisk follows results filed as active; i = inactive; · = no result given.

SMILES | TPT1 inh | CSN inh | HNF4A DNA FP | Rev-erbA mod | Rev-erbA confirm | others
CCOC(=O)[C@]12CCCCC/C=C\1N(CCc1ccc(Cl)cc1)C(=O)[C@H]2CC(=O)NCCc1ccccc1OC | · | · | · | 8 | ·
COc1cc2cc(C(=O)N(C)Cc3ccccc3)[nH]c2cc1OC | · | -1 | 0 | 31* | 12
Cc1cc(OCC(=O)Nc2cc(-c3nn4c(C)nnc4s3)ccc2C)ccc1Cl | 7 | 20 | 14 | 13 | ·
CC1(Cc2ccccc2OC(F)(F)F)C(=O)Nc2ccc(OC(F)(F)F)cc21 (centres undefined) | · | 0 | -4 | 73* | 94* | RORg DNA counter=>40
Cc1ccccc1-n1c(SCC(N)=O)nc2sc(-c3ccccc3)cc2c1=O | -3 | 1 | -1 | 0 | ·
COc1ccc(-n2c(COc3ccc(C)cc3)nnc2SCC(=O)c2ccc(-c3ccccc3)cc2)cc1 | · | · | · | 45* | 28*
O=C(CN1C(=O)C2CCCN2c2ncc(Cl)cc21)NCc1ccc2c(c1)OCO2 (centres undefined) | · | 5 | 36 | 46* | 36*
N#Cc1c(NC(=O)CSc2ncccn2)oc(-c2ccccc2)c1-c1ccccc1 | 7 | -2 | 2 | 3 | ·
COc1ccccc1CNc1ncnc2cc(Cl)ccc12 | · | 7 | -2 | 180* | 137* | RORg DNA counter=i
CC(C)(C)c1nc(SCC(=O)Nc2ccc3c(c2)OCCO3)c2ccccc2n1 | -2 | -1 | -1 | 73* | 35* | RORg DNA counter=3*
CC(C)c1cc(C(=O)OCC(=O)NC(=O)NCc2ccco2)c(O)c(C(C)C)c1 | 3 | 7 | -1 | 16* | 6
Cc1ccccc1C(=O)N=c1ccn(-c2nc3ccccc3nc2NS(=O)(=O)c2ccc(F)cc2)cc1 | 5 | 5 | 13 | 35* | 92* | RORg DNA counter=>40
COc1cccc(/C=C/C(=O)OCC(=O)c2ccc(S(=O)(=O)N3CCCCC3)cc2)c1OC | 1 | -2 | 2 | 6 | ·
C#CCOCCOCCOCCNc1nc(N2CCN(C(=O)CCCCCCCCCCNC(=O)[C@H]([C@@H](C)CC)n3cc(CCCCCN)nn3)CC2)nc(N2CCN(C(=O)CCCCCCCCCCNC(=O)[C@@H]([C@H](C)O)n3cc(C)nn3)CC2)n1 | -6 | 17 | 15 | · | ·
Cc1ccsc1C(=O)Nc1ccc(O)c(-c2nc3ccccc3s2)c1 | 6 | 15 | 5 | 450* | 354* | RORg DNA counter=>40
O=C(C1CCN(c2ncnc3c2sc2cccc(F)c23)CC1)N1CCN(Cc2ccccc2)CC1 | · | · | · | 5 | ·
CN(C)c1cccc(-c2ccnc(N3CCC(C(N)=O)CC3)n2)c1 | · | · | · | -3 | ·
COc1cccc(Nc2nc(-c3ccccc3O)nc3ccccc23)c1 | -2 | -2 | 2 | 155* | 96* | RORg DNA counter=>40
O=C(NC1CCSC1)c1cccc(Cl)c1 (centres undefined) | 0 | -4 | -1 | 6 | ·
CC(C)(C)S(=O)(=O)N1C[C@@H]2C(=C(CCO)C[C@@H]3C(=O)N(c4ccccc4)C(=O)[C@@H]32)[C@H]1CCO | · | · | · | 0 | ·
O=C(COc1ncnc2ccccc12)NCCC1=CCCCC1 | -1 | 0 | -3 | -3 | ·
Cc1ccc(NC(=O)Cc2ccc(F)cc2)c(S(=O)(=O)N2CCOCC2)c1 | · | · | · | -1 | ·
COc1ccc2sc3cccc(NCCN(C)C)c3c(=O)c2c1 | · | 4 | 19 | -1 | ·
CC1(C(=O)NS(=O)(=O)C2CC2)CCCN(C(=O)c2ccc3ccccc3c2)C1 (centres undefined) | · | 2 | 3 | -10 | ·
CN(CCO)c1ccc(C=NNc2ccc([N+](=O)[O-])cc2S(=O)(=O)Nc2ccccc2C(=O)O)cc1 | · | 24 | 47* | 21* | 4
SMILES | TPT1 inh | CSN inh | HNF4A DNA FP | Rev-erbA mod | Rev-erbA confirm | others
c1ccc(N(c2ccccc2)c2nc(N3CCCC3)nc(-n3ccnc3)n2)cc1 | 4 | -3 | 0 | 37* | 58* | RORg DNA counter=8.5*
CCCCCCCC/C=C\CCCCCCCC(=O)O | 0 | 20 | -7 | -12 | ·
Cc1cc(C)c(NC(=O)CSc2nc3ncc(Br)cc3[nH]2)c(Cl)c1 | -7 | -3 | -2 | 47* | 64* | RORg DNA counter=i
O=c1c2ccccc2sc2ccc(Cl)cc12 | 2 | -11 | -2 | 80* | 77* | RORg DNA counter=>40
Cc1ccccc1NC(=O)CSc1nc2cc3c(cc2cc1C)CCC3 | 1 | 3 | 3 | 102* | 23*
CCOc1nc(-c2ccccc2)ccc1-c1noc(-c2cccs2)n1 | 4 | 5 | 7 | 40* | 14
Cc1cc(C)c2nc(SCC(=O)Nc3ccccc3N3CCOCC3)c(C#N)cc2c1 | 0 | 1 | 5 | 65* | 32* | RORg DNA counter=>40
Oc1oc(-c2ccccc2)nc1C=Nc1ccccc1 | 3 | 1 | 2 | 0 | ·
CCN(CC)S(=O)(=O)c1ccc(NS(=O)(=O)c2ccc(F)cc2)cc1 | 0 | -3 | 1 | 1 | ·
Cc1cc(Br)cn2c(Cc3ccccc3C(F)(F)F)c(-c3cccc(Cl)c3)nc12 | · | · | · | 24* | 0
CN(C)c1ccc(C=c2c3ccccc3n3c2c2ccccc2[n+]3C)cc1 | · | 114 | 55 | -34 | ·
COc1ccc(-c2cc(-c3ccc(Br)cc3)nc3ncnn23)cc1OC | -3 | 6 | 0 | 25* | 8
Cc1onc(-c2ccccc2)c1C(=O)Nc1cc(C(F)(F)F)ccc1N1CCOCC1 | 2 | 2 | 3 | 22* | 33*
COc1ccc(S(=O)(=O)N2CCCCCC2)cc1NC(=O)c1ccccc1 | 3 | 2 | -2 | 1 | ·
COc1cc2[nH]c(=S)nc(NCCc3ccc(C)cc3)c2cc1OC | · | -4 | 2 | 76* | 52* | RORg DNA counter=4*
COCCCNc1nc2c(-c3ccc(C)cc3)nnn2c2ccccc12 | 2 | -4 | -2 | 65* | 35* | RORg DNA counter=i
O=S1(=O)CCSC[C@@H](CN2CCN(c3ccccc3)CC2)N1 | · | · | · | 7 | ·
COc1ccc(OC)c(-c2cc(C(=O)Nc3cc(C)n(Cc4ccc(Cl)cc4)n3)no2)c1 | -3 | 4 | 0 | 16* | 5
COCc1cc(C)nc(SCC(=O)Nc2ccccc2N2CCOCC2)c1C#N | 1 | -1 | 0 | 5 | ·
COC(=O)CCC[C@H](C)[C@@H](NS(=O)(=O)c1ccc(C)cc1)C(C)(C)C | · | · | · | -2 | ·
CCc1ccc(NC(=O)c2cc(-c3ccc(OC)cc3)on2)cc1 | -1 | -7 | 2 | -5 | ·
CCOC(=O)c1c(NC(=O)C2CCCO2)sc(C)c1C (centres undefined) | -4 | 2 | -1 | -2 | ·
O=C(NCC1CCCO1)c1cn(Cc2ccccc2)nc1-c1ccccc1 (centres undefined) | · | -4 | -3 | 27* | -5

Compound activity from PubChem BioAssay.
